Compound activity (PubChem)
This is a sample that favours compounds with a hit; in the whole collection about 2.9% have one here.
SENP1 FRET inh = SENP1 (human) catalytic domain inhibition | actives 0.21% (n = 360,000) | Q9P0U3 | recombinant SENP1 catalytic domain, CyPet-SUMO1-YPet FRET cleavage | inhibition, % at 10 µM;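 active = inhibition at least 30% at 10 µM, raw YFP signal under a set limit, fluorescence ratio 0.5 to 1.5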;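 also: 0% = enzyme with DMSO and 100% = no enzyme wells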
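Test system: recombinant human SENP1 catalytic domain, His6-tagged / Medium: pH 8 Tris buffer with EDTA, NaCl, BME, BSA, NP40, catalase / Also added: SUMO1 FRET substrate flanked by Cypet and Ypet, 25 nM / Times: 50 min reaction at room temperature / Signal: FRET, CFP and YFP emission / Control set: no-enzyme low control and enzyme-plus-DMSO high control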
Apaf1 inhib = blocks human Apaf-1 apoptosome activity | O14727 | AID 489030 | reconstituted apoptosome caspase-3 activity, DEVD-Rh110 fluorescence | actives 0.71% (n = 330,000) | inhibition, % at 20 µM; active = inhibition of at least 40% at 20 µM;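 also: plate controls were DMSO wells for no effect and DEVD-CHO caspase inhibitor wells for full effect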
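Medium: Hepes buffer, pH 7.5 / System: biochemical Apaf-1 apoptosome reconstitution / Measured by: Rh110 fluorescence, excitation 480 nm, emission 540 nm / Times: compound with Apaf-1, dATP, procaspase-3 30 min, then 50 min reaction, room temperature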
SENP8 block-1 = SENP8 (human) protease inhibition. actives 0.64% (n = 360,000). Q96LD8. recombinant SENP8, Nedd8 substrate fluorescence. AID 602440. inhibition, % at 20 µM; in the data active = inhibition mostly above about 40%, no sharp cut-off; inactive = mostly below about 27%
Target sequence (Q96LD8 whole entry, looked up): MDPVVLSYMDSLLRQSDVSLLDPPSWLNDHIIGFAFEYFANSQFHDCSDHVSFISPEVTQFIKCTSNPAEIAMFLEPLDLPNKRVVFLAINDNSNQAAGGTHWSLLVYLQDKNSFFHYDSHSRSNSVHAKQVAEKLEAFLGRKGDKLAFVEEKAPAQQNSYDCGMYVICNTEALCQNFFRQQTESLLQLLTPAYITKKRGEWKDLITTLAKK
SENP7 block = SENP7 protease inhibition | actives 1.5% (n = 330,000) | inhibition, % at 5 µM | recombinant SENP7, Z-RLRGG-aminoluciferin luminescence, 40 min;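 active = inhibition above about 50% at the single test dose, limit read from the data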;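 also: plate controls were DMSO with enzyme for no effect and no enzyme buffer wells for full effect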
Target sequence (Q9BQF6 706-1050 limits assumed): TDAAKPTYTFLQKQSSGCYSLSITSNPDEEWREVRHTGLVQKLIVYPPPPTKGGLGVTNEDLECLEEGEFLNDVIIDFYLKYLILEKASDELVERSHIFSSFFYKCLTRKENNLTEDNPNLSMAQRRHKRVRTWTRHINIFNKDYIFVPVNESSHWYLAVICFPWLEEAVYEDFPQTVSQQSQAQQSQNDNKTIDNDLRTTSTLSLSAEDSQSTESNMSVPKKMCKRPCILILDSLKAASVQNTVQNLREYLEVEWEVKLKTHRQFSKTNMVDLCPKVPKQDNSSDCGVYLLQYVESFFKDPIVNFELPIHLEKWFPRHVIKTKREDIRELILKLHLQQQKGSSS
SENP6 block = inhibitors of human SENP6 protease | Q9GZR1 | Recombinant SENP6 catalytic domain, aminoluciferin luminescence | inhibition, % at 10 µM | actives 1.8% (n = 330,000) | AID 2599;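 active = inhibition above about 50% at the single tested dose, limit read from the data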;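 also: plate controls were DMSO wells with enzyme for no effect and DMSO wells lacking enzyme for full effect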
SENP8 block-2 = blocks the human protease SENP8; Q96LD8; purified SENP8, Z-RLRGG-aminoluciferin cleavage, luminescence; inhibition, % at 10 µM; actives 1.2% (n = 330,000); in the data active = inhibition above about 50%
SENP8 conf = human SENP8 inhibition, confirmed; shares compounds with SENP7 block; Recombinant SENP8, Z-RLRGG-aminoluciferin luminescence, 60 min; inhibition, % at 12.5 µM; actives 40% (n = 6,200);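 active = mean inhibition across replicates above about 50%, limit read from the data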
SENP6 confirm = confirmation of human SENP6 protease inhibitors; AID 488915; recombinant SENP6, Z-RLRGG-aminoluciferin luminescence; shares compounds with SENP7 block; inhibition, % at 12.5 µM; actives 58% (n = 6,200)
SENP7 conf = confirmation of human SENP7 protease inhibitors. shares compounds with SENP7 block. recombinant SENP7, Z-RLRGG-aminoluciferin luminescence, 40 min. inhibition, % at 12.5 µM. actives 69% (n = 6,200)
Casp3 select = inhibits human caspase-3 in SENP selectivity test; shares compounds with SENP7 block; purified caspase-3, Z-DEVD-aminoluciferin luminescence, 60 min; inhibition, % at 12.5 µM; actives 60% (n = 6,200); AID 488918;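 active = mean inhibition above about 50%, limit read from the data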;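 also: plate controls were enzyme with DMSO for no effect and wells without caspase-3 for full effect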
SENP luc ctr = interferes with luciferase luminescence in SENP counter-screen; actives 39% (n = 6,200); shares compounds with SENP7 block; inhibition, % at 12.5 µM; Pre-incubated SENP8/Z-RLRGG-aminoluciferin, luciferase luminescence interference;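 active = mean inhibition above about 50% when retested at one dose, limit read from the data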;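 also: plate controls were DMSO wells with completed reaction for no effect and substrate without enzyme for full effect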
* hit, by the source's call; nt = no result shown.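 The calls were made as follows, unless noted: active = mean inhibition above about 50% in the one-dose retest (limit read from the data); inactive = the rest.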

SMILES	SENP1 FRET inh	Apaf1 inhib	SENP8 block-1	SENP7 block	SENP6 block	SENP8 block-2	SENP8 conf	SENP6 confirm	SENP7 conf	Casp3 select	SENP luc ctr
Cc1ccc(NC(=O)c2noc3c2CCC3)cc1C	-1.8	nt	27.5	nt	nt	nt	nt	nt	nt	nt	nt
COc1cccc(/C=C/C(=O)Nc2ccc3c(c2)OCCO3)c1OC	1.9	0.8	5.6	76.0*	33.2	61.9*	78.8*	77.2*	91.2*	71.1*	78.9*
COc1cc(OC)cc(-c2cc3ncccc3cn2)c1	1.8	9.8	-14.4	53.4*	42.9	29.0	18.6	21.5	67.9*	66.0*	51.3*
c1ccc2[nH]c(SCc3ccc(-c4nnco4)cc3)nc2c1	0.3	6.6	36.1	71.1*	72.3*	44.7	64.3*	61.1*	87.8*	81.2*	75.4*
O=C(c1cc(-c2ccc3c(c2)OCO3)on1)N1CCCCC1	3.3	11.4	-10.0	71.9*	77.9*	65.6*	34.4	74.2*	92.6*	68.2*	7.5
CC(C)(C)c1ccc(C(=O)Nc2ccc(F)cc2)s1	-1.2	-8.7	3.5	72.5*	83.9*	80.5*	57.9*	73.1*	95.1*	65.2*	35.4
CN(C)C(CNS(=O)(=O)c1cc([N+](=O)[O-])ccc1Cl)c1ccco1 (centres undefined)	-3.3	-0.3	15.6	8.0	0.8	0.6	nt	nt	nt	nt	nt
Cc1cc(C(=O)N2CCCC2(C)C(=O)NCC(C)C)nn1C(C)(C)C (centres undefined)	-0.4	nt	7.6	nt	nt	nt	nt	nt	nt	nt	nt
CN(c1ccc(C(=O)NCCc2ccccc2)cc1)S(C)(=O)=O	2.7	-6.0	10.1	54.7*	25.6	-4.1	7.8	6.2	55.5*	69.1*	39.9
Cc1ccc(NC(=O)NC(=O)CSc2nnc(-c3ccc(Cl)cc3Cl)n2N)c(C)c1	-0.8	23.9	19.2	58.5*	63.1*	40.0	56.4*	55.8*	83.1*	32.4	72.2*
N#CC(Cc1ccc(OC(F)F)cc1)c1nc2ccccc2[nH]1 (centres undefined)	-6.5	5.8	-21.5	64.1*	92.7*	79.9*	91.5*	90.8*	99.9*	88.0*	90.8*
Cc1cc(C)n(CC(O)Cn2c3ccccc3c3ccccc32)n1 (centres undefined)	0.0	11.2	-8.9	7.2	-17.8	2.3	nt	nt	nt	nt	nt
CN=C1S/C(=C\c2cc(C)n(-c3ccccc3F)c2C)C(=O)N1C	-5.2	9.9	-13.7	65.8*	42.1	62.7*	86.2*	87.6*	95.8*	70.1*	74.0*
O=C(Nc1ccccc1)c1ccc(-c2ccccc2Cl)o1	1.2	10.8	11.6	60.2*	65.9*	21.3	4.8	24.2	81.8*	38.1	1.3
CCn1c(N2CCN(C(c3ccccc3)c3ccccc3)CC2)nc2c1c(=O)[nH]c(=O)n2C	-1.6	nt	23.1	nt	nt	nt	nt	nt	nt	nt	nt
CC(=O)c1cccc(NC(=O)C(=O)Nc2cccc3ccccc23)c1	0.2	9.1	7.2	35.0	2.0	-1.6	nt	nt	nt	nt	nt
Cc1ccc2nc(NC(=O)c3cccs3)sc2c1	-0.5	-2.4	-360.6	98.2*	91.6*	88.7*	42.2	89.2*	92.1*	74.5*	6.4
Cc1nc(SCC(N)=O)[nH]c(=O)c1Cc1ccc(OC(C)C)cc1	-5.6	-4.7	13.1	-0.5	63.6*	-4.7	12.1	6.1	11.6	6.6	1.5
c1ccc2cc(N3CCCCC3)ccc2c1	0.5	nt	-483.0	nt	nt	nt	nt	nt	nt	nt	nt
COCCN(C(=O)COC(=O)Cc1ccc(Cl)cc1Cl)c1c(N)n(Cc2ccccc2)c(=O)[nH]c1=O	-1.2	2.6	5.7	-7.4	-14.3	-9.3	nt	nt	nt	nt	nt
Oc1ccc(-c2cnc3ccccc3n2)cc1	-2.3	-13.3	-315.9	70.6*	90.0*	83.9*	82.5*	81.6*	97.0*	86.7*	85.7*
Oc1cc(Nc2ccccc2)cc2cccnc12	2.5	14.2	-21.7	-3.8	22.9	-3.2	nt	nt	nt	nt	nt
C[C@@H]1CN([C@@H](C)CO)S(=O)(=O)c2ccc(Br)cc2O[C@H]1CN(C)Cc1ccccn1	0.7	nt	7.6	nt	nt	nt	nt	nt	nt	nt	nt
Cc1ccc(NC(=O)c2cnn(-c3ccccc3)c2C)cc1	0.4	1.9	13.1	67.1*	66.3*	45.7	67.1*	63.7*	88.6*	70.0*	20.4
Cc1ccc2c(c1C)C(=O)C(=O)N2	0.2	nt	17.6	nt	nt	nt	nt	nt	nt	nt	nt
SMILES	SENP1 FRET inh	Apaf1 inhib	SENP8 block-1	SENP7 block	SENP6 block	SENP8 block-2	SENP8 conf	SENP6 confirm	SENP7 conf	Casp3 select	SENP luc ctr
CCCCCCc1cc2cc(-c3nnc(-c4ccccc4O)o3)c(=O)oc2cc1O	-22.4	-139.7	-284.9	6.9	-6.5	1.9	nt	nt	nt	nt	nt
CC(C)(C)OC(=O)n1cc(CCO)c2ccccc21	4.5	3.5	6.6	6.9	2.0	7.2	nt	nt	nt	nt	nt
COc1ccc2[nH]c3c(=O)n(CCCCC(=O)NCCN4CCCC4)c(=S)[nH]c3c2c1	-0.1	12.4	-219.2	3.5	5.9	4.7	nt	nt	nt	nt	nt
CC(=O)Nc1cccc(NC(=O)c2ccc(S(=O)(=O)NCc3ccco3)cc2)c1	0.4	nt	12.9	nt	nt	nt	nt	nt	nt	nt	nt
CC(C)C[C@H]1CN([C@@H](Cc2ccccc2)CN2CCC[C@@H]2CN2C(=O)C(=O)NC[C@@H]2Cc2ccccc2)C(=O)C(=O)N1CCc1ccccc1	1.6	nt	6.7	nt	nt	nt	nt	nt	nt	nt	nt
Cc1ccc(-c2cnc3ccccc3n2)cc1C	1.9	6.6	-49.3	98.2*	94.0*	95.1*	96.7*	99.5*	103.0*	96.5*	48.0
Cc1ccc(C(=O)Nc2ncc(Cc3ccccc3)s2)o1	-3.0	7.0	-9.9	62.8*	71.2*	51.2*	6.5	68.1*	92.1*	62.4*	56.3*
Cc1ccccc1-c1noc(-c2ccc(Cl)cc2)n1	2.4	-4.7	9.0	79.2*	-3.9	29.8	21.2	26.4	12.8	49.4	8.3
Cc1cccc(C(=O)Oc2ccc(/C=N/O)cc2)c1	1.8	5.0	5.0	2.9	76.2*	69.1*	76.6*	73.0*	88.6*	73.9*	73.0*
Nn1c(SCc2ccccc2)nc2c(cnn2-c2ccccc2)c1=O	1.2	-2.7	8.9	43.3	62.0*	21.7	23.4	14.5	63.8*	31.9	17.1
COCOc1ccc(/C=C2/Oc3cc(OCOC)cc(OCOC)c3C2=O)c(OCOC)c1	-23.2	-21.3	-232.8	-6.9	-12.6	3.9	nt	nt	nt	nt	nt
